Results from the M2OR odorant receptor database.

Columns and labels:
Conditions in all cases: stereoisomer not certain
[1] = target: T1, OR5AC2 (Homo sapiens) (UniProt Q9NZP5)
T1 sequence (whole entry): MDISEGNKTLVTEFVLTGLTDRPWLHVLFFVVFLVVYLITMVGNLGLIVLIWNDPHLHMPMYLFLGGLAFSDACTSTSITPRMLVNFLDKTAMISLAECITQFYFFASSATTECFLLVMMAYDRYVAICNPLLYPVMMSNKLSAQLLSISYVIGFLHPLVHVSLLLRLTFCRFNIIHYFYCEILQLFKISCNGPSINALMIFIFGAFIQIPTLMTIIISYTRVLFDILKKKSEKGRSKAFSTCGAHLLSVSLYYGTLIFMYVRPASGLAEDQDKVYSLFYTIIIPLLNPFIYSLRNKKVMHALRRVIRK
In short: (§1)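 Assay methods differ from source to source, frequently being transient luciferase assays in mammalian cell lines. For each receptor–molecule pair, the label responsive (active) applies when the original authors judged the measured signal statistically different from baseline, and non-responsive (inactive) applies otherwise.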

[2] = target: T2, OR52N4 (Homo sapiens) (UniProt Q8NGI2)
T2 sequence (whole entry): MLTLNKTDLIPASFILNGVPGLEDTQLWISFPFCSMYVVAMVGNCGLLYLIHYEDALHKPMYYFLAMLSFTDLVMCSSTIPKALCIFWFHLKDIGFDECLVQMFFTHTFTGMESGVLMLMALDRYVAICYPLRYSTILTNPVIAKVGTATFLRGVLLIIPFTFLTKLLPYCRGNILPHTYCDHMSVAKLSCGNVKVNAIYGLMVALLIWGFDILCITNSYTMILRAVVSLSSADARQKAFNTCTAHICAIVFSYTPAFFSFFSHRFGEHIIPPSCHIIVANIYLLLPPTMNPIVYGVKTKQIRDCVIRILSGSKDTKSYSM
In short: as §1

[3] = target: T3, OR52N5 (Homo sapiens) (UniProt Q8NH56)
T3 sequence (whole entry): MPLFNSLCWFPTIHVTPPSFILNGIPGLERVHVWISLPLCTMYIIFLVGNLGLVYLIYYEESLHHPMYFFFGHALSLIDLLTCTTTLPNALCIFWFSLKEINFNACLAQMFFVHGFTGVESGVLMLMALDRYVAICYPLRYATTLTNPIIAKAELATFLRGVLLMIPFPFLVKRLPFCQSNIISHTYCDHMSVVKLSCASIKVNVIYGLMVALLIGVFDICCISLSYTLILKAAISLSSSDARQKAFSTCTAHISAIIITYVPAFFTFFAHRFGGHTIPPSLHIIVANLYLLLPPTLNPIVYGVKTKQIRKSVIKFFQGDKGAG
In short: as §1

[4] = target: T4, OR52R1 (Homo sapiens) (UniProt Q8NGF1)
T4 sequence (whole entry): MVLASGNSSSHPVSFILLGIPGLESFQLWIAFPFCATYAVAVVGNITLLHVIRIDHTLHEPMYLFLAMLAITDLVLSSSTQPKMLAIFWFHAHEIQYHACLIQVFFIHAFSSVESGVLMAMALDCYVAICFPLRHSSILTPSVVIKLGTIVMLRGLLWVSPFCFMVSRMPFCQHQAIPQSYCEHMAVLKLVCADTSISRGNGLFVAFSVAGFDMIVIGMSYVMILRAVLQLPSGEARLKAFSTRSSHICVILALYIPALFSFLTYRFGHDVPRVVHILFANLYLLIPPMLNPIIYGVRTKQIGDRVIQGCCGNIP
In short: as §1

[5] = target: T5, OR52W1 (Homo sapiens) (UniProt Q6IF63)
T5 sequence (whole entry): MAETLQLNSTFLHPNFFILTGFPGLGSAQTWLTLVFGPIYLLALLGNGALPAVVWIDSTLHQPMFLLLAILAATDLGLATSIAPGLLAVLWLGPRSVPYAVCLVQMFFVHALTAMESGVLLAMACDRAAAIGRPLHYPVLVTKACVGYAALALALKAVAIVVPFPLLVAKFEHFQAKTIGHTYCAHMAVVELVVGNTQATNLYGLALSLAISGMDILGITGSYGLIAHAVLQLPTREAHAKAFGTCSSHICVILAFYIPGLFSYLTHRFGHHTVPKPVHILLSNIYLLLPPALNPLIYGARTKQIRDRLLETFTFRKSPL
In short: as §1

[6] = target: T6, OR56A1 (Homo sapiens) (UniProt Q8NGH5)
T6 sequence (whole entry): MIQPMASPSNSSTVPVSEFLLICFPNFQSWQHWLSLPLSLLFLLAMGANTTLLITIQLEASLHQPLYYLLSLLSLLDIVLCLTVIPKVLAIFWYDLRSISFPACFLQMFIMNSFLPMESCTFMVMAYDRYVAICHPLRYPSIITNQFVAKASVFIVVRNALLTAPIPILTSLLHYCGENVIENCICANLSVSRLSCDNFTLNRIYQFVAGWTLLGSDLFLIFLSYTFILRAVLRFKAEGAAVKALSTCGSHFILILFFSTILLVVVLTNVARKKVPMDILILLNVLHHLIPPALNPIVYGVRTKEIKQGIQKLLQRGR
In short: as §1

[7] = target: T7, OR56A3 (Homo sapiens) (UniProt Q8NH54)
T7 sequence (whole entry): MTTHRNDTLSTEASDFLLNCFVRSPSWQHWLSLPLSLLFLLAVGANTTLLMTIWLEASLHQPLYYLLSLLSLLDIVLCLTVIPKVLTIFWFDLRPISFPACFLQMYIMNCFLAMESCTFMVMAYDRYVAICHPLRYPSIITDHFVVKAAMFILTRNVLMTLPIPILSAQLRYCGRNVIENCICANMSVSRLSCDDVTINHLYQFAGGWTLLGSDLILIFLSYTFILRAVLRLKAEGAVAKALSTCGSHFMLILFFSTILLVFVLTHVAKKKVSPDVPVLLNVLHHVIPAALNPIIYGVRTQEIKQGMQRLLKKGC
In short: as §1

[8] = target: T8, OR56A4 (Homo sapiens) (UniProt Q8NGH8)
T8 sequence (whole entry): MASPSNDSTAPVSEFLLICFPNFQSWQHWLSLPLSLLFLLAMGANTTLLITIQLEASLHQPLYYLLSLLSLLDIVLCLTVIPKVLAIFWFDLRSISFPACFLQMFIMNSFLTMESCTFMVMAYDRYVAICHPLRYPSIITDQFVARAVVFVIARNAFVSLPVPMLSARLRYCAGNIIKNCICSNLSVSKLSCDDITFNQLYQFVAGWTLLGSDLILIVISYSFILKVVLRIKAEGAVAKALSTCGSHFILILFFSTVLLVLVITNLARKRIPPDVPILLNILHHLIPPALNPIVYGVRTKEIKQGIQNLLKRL
In short: as §1

[9] = target: T9, OR56B1 (Homo sapiens) (UniProt Q8NGI3)
T9 sequence (whole entry): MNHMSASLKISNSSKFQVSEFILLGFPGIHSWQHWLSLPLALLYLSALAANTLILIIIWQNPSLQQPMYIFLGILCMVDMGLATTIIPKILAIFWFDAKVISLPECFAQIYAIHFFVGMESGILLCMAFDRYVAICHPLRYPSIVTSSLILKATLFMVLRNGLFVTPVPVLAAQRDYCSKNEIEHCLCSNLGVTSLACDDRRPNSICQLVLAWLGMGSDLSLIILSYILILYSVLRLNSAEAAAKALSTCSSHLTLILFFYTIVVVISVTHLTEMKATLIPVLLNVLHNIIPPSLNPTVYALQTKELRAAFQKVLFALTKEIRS
In short: as §1

[10] = target: T10, OR56B4 (Homo sapiens) (UniProt Q8NH76)
T10 sequence (whole entry): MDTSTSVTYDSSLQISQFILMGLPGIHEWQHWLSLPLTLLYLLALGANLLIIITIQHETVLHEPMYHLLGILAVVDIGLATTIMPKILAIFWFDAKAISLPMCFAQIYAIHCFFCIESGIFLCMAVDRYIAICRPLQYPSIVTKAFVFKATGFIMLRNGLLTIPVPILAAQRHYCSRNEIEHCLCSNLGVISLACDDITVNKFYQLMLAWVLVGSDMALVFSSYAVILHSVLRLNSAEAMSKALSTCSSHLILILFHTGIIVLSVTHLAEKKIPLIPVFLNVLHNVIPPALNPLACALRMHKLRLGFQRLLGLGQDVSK
In short: as §1

[11] = target: OR52Z1P (Homo sapiens) (UniProt P0C646)
In short: as §1

[12] = target: T11, OR56A5 (Homo sapiens) (UniProt P0C7T3)
T11 sequence (whole entry): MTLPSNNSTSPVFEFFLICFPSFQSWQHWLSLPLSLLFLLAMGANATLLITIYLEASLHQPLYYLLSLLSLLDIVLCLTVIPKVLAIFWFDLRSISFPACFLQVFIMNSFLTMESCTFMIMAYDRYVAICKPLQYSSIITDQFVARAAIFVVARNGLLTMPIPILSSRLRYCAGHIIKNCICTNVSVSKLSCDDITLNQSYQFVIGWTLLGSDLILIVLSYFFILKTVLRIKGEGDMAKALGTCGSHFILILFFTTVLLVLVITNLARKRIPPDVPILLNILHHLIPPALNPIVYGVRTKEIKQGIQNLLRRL
In short: as §1

[13] = target: T12, OR5A1 (Homo sapiens) (UniProt Q8NGJ0)
T12 sequence (whole entry): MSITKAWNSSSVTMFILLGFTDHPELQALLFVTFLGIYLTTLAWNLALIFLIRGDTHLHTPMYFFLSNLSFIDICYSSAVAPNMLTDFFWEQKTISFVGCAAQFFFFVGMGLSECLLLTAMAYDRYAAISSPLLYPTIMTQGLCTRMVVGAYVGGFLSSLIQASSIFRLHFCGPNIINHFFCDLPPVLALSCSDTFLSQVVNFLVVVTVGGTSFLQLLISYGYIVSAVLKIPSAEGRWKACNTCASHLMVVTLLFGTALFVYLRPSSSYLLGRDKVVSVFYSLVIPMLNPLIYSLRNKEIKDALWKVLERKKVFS
In short: as §1

[14] = target: T13, OR5A2 (Homo sapiens) (UniProt Q8NGI9)
T13 sequence (whole entry): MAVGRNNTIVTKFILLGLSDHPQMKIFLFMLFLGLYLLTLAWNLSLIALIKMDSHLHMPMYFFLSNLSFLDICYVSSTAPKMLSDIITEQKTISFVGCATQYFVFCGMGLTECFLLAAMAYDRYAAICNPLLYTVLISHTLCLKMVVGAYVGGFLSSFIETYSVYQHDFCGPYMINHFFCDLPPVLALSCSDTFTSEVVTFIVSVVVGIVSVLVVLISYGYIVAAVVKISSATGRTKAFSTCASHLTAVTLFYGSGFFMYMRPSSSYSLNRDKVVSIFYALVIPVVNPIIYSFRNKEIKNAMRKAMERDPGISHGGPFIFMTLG
In short: as §1

[15] = target: OR5AC1 (Homo sapiens) (UniProt P0C628)
In short: as §1

[16] = target: T14, OR5AK2 (Homo sapiens) (UniProt Q8NH90)
T14 sequence (whole entry): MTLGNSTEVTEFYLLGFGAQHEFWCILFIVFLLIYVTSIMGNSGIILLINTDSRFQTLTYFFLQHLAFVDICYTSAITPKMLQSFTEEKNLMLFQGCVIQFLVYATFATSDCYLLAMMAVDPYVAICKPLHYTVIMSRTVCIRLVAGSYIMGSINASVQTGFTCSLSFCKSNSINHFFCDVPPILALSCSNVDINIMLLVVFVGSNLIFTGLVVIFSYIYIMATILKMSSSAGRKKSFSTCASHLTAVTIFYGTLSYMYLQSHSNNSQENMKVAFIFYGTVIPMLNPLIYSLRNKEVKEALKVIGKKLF
In short: as §1

[17] = target: OR5AL1 (Homo sapiens) (UniProt P0C617)
In short: as §1

[18] = target: T15, OR5AN1 (Homo sapiens) (UniProt Q8NGI8)
T15 sequence (whole entry): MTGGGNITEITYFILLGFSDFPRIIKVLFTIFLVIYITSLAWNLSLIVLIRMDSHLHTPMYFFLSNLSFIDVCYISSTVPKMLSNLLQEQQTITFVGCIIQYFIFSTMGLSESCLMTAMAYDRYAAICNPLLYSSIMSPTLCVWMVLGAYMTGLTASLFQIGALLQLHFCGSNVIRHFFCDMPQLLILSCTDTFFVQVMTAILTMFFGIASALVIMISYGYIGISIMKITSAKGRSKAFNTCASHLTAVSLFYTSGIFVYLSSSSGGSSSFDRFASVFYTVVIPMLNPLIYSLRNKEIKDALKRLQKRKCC
In short: as §1

[19] = target: T16, OR5AP2 (Homo sapiens) (UniProt Q8NGF4)
T16 sequence (whole entry): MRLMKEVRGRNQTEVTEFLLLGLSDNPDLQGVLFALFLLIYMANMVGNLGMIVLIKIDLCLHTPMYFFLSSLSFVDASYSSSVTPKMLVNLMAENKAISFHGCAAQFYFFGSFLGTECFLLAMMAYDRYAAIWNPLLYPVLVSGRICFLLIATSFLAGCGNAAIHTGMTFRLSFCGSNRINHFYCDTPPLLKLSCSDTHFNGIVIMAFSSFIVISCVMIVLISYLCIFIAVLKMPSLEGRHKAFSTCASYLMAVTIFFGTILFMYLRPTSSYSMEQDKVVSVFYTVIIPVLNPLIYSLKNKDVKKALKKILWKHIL
In short: as §1

Measured: odorant receptor agonist call

Sequence of OR5AC1 (Homo sapiens) (P0C628 whole entry): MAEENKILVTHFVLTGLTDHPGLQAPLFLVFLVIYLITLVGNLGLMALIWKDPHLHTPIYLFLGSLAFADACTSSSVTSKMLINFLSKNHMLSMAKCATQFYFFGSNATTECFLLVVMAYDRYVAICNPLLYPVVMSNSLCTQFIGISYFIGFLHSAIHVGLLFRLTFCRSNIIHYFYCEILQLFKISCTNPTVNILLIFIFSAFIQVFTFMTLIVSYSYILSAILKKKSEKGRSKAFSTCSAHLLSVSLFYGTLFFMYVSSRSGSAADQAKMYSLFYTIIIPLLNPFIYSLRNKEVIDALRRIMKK
Sequence of OR52Z1P (Homo sapiens) (P0C646 whole entry): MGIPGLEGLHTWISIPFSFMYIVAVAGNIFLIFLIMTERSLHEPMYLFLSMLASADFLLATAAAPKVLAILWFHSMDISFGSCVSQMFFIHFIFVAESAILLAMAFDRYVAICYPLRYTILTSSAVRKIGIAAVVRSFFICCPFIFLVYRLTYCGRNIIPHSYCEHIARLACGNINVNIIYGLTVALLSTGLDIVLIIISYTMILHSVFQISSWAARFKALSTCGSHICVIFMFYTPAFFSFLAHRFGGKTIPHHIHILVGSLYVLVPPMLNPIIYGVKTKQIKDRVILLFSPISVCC
Sequence of OR5AL1 (Homo sapiens) (P0C617 whole entry): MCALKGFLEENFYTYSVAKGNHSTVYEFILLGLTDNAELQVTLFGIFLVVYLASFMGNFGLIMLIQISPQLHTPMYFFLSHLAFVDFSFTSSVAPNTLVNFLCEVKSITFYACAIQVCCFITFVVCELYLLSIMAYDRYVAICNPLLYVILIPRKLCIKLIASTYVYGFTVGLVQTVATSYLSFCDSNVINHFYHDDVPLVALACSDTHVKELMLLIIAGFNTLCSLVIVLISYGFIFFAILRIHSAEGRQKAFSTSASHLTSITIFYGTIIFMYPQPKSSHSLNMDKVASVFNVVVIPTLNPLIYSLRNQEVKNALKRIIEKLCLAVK

CCC=C(C)C(O)CCCCC (configuration not stated)
inactive: [1]

CCCCCC1CCCC(=O)O1 (configuration not stated)
inactive: [2] | [5] | [6] | [7] | [8] | [9]
active: [3] | [4] | [10]

CC(=O)c1c(C)c([N+](=O)[O-])c(C(C)(C)C)c([N+](=O)[O-])c1C
active: [18]
inactive: all other assays above

CCCCCC(S)C(C)CO (configuration not stated)
not listed: [11] | [15] | [17]
inactive: all other assays above

C=CCOC(=O)COCCC(C)C
inactive: [1]

CCCCC(S)C(C)CO (configuration not stated)
active: [3] | [10]
not listed: [11] | [15] | [17]
inactive: all other assays above
